Laboratory results from ChEMBL document CHEMBL1153820, “Novel derivatives of pyridylbenzo[b]thiophene-2-carboxamides and benzo[b]thieno[2,3-c]naphthyridin-2-ones: minor structural variations provoke major differences of antitumor action mechanisms” (J Med Chem, 2009).
Activity calls are given as the source filed them. No cut-off for these calls is given here.

Experiments:
[1] = tested on: Calf thymus DNA; test: Binding affinity to calf thymus DNA assessed as change in melting temperature at [compound]/[polynucleotide] ratio of 0.3 at pH 7.0; format: nucleic-acid assay; conditions: Bos taurus
Procedure, shortened: (§1)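 Thermal denaturation of ct-DNA (sonicated, filtered, concentration as phosphate) alone and with compound in Na cacodylate buffer pH 7.0, I = 0.05 mol dm-3. Absorbance at 260 nm followed versus temperature, ligand absorbance subtracted, scale normalized. Tm is the transition midpoint, from the first-derivative maximum or by tangent method. ΔTm = Tm(complex) − Tm(free DNA). Mean of at least two runs, error ±0.5 °C.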

[2] = tested on: Calf thymus DNA; test: Binding affinity to calf thymus DNA at pH 7.0 by UV/Visible spectroscopy; format: nucleic-acid assay; conditions: Bos taurus
Procedure, shortened: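 UV/vis titration: portions of ct-DNA (as phosphate) added to compound (c = 1.2 × 10-5 mol dm-3). Na cacodylate buffer pH 7.0, I = 0.05 mol dm-3; change followed at λmax 314 nm. Ks and n from Scatchard equation by nonlinear least-squares fitting.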

[3] = tested on: Calf thymus DNA; test: Binding affinity to calf thymus DNA at pH 7.0 by fluorimetric titration method; format: nucleic-acid assay; conditions: Bos taurus
Procedure, shortened: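 Fluorimetric titration: ct-DNA portions added to compound at about tenfold lower concentration than in UV/vis, absorbance below 0.05 at excitation. Emission 350–550 nm in Na cacodylate buffer pH 7.0, I = 0.05 mol dm-3. log Ks from Scatchard fitting (nonlinear least squares) at fixed n = 0.2.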

[4] = tested on: Calf thymus DNA; test: Binding affinity to calf thymus DNA assessed as change in melting temperature at [compound]/[polynucleotide] ratio of 0.5 at pH 7.0; format: nucleic-acid assay; conditions: Bos taurus; procedure, shortened: as §1
[5] = tested on: Calf thymus DNA; test: Binding affinity to calf thymus DNA minor groove assessed as change in DNA spectrum by CD spectroscopy; format: nucleic-acid assay; conditions: Bos taurus
[6] = tested on: NCI-H460; test: Growth inhibition of human H460 cells after 72 hrs by MTT method; format: functional, cell-based; conditions: NCI-H460, 72 h
Procedure, shortened: (§2)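 Cells in DMEM with 10% FBS, 2 mM L-glutamine, penicillin/streptomycin, 37 °C, 5% CO2. Seeded at 1 × 10^4 to 3 × 10^4 cells/mL. Compound given as five 10-fold dilutions (10-8–10-4 M, DMSO under 1%) for 72 h, then MTT read-out. Quadruplicate, three experiments. IC50 by linear regression between concentrations bracketing 50% growth; top concentration reported as ">" when not reached.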

[7] = tested on: HeLa; test: Growth inhibition of human HeLa cells after 72 hrs by MTT method; format: functional, cell-based; procedure, shortened: as §2
[8] = tested on: MIA PaCa-2; test: Growth inhibition of human MIAPaCa2 cells after 72 hrs by MTT method; format: functional, cell-based; conditions: MIA PaCa-2, 72 h; procedure, shortened: as §2
[9] = tested on: SW-620; test: Growth inhibition of human SW620 cells after 72 hrs by MTT method; format: functional, cell-based; conditions: SW-620, 72 h; procedure, shortened: as §2
[10] = tested on: MCF7; test: Growth inhibition of human MCF7 cells after 72 hrs by MTT method; format: functional, cell-based; conditions: MCF7, 72 h; procedure, shortened: as §2
[11] = tested on: MIA PaCa-2; test: Cell cycle arrest in human MIAPaCa2 cells assessed as accumulation at subG1 phase at 5 uM after 24 hrs by flow cytometry; format: functional
Procedure, shortened: (§3)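 MiaPaCa-2 cells (2 × 10^5/well) seeded, compound (5 μM) added after 24 h, exposed 24 or 48 h. Attached and floating cells pooled, fixed in 70% ethanol, stained with propidium iodide 50 μg/mL plus RNase A. 20 000 events by flow cytometry; phase percentages (sub-G1 taken as apoptotic) from DNA histograms. Duplicates, repeated at least twice.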

[12] = tested on: MIA PaCa-2; test: Cell cycle arrest in human MIAPaCa2 cells assessed as accumulation at G1/G0 phase at 5 uM after 24 hrs by flow cytometry; format: functional; procedure, shortened: as §3
[13] = tested on: MIA PaCa-2; test: Cell cycle arrest in human MIAPaCa2 cells assessed as accumulation at S phase at 5 uM after 24 hrs by flow cytometry; format: functional; procedure, shortened: as §3
[14] = tested on: MIA PaCa-2; test: Cell cycle arrest in human MIAPaCa2 cells assessed as accumulation at G2/M phase at 5 uM after 24 hrs by flow cytometry; format: functional; procedure, shortened: as §3
[15] = tested on: MIA PaCa-2; test: Cell cycle arrest in human MIAPaCa2 cells assessed as accumulation at subG1 phase at 5 uM after 48 hrs by flow cytometry; format: functional; procedure, shortened: as §3
[16] = tested on: MIA PaCa-2; test: Cell cycle arrest in human MIAPaCa2 cells assessed as accumulation at G1/G0 phase at 5 uM after 48 hrs by flow cytometry; format: functional; procedure, shortened: as §3
[17] = tested on: MIA PaCa-2; test: Cell cycle arrest in human MIAPaCa2 cells assessed as accumulation at S phase at 5 uM after 48 hrs by flow cytometry; format: functional; procedure, shortened: as §3
[18] = tested on: MIA PaCa-2; test: Cell cycle arrest in human MIAPaCa2 cells assessed as accumulation at G2/M phase at 5 uM after 48 hrs by flow cytometry; format: functional; procedure, shortened: as §3
[19] = species on record: Bos taurus; test: Inhibition of calf thymus topoisomerase 1-mediated DNA relaxation assessed as induction of plasmid DNA nicking at 200 uM by gel electrophoresis
Procedure, shortened: (§4)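 Supercoiled pCI plasmid (0.8 μg) with calf thymus topoisomerase I (6 U) ± compound (200 μM) in Tris-HCl pH 7.5, 175 mM KCl, 5 mM MgCl2, 0.1 mM EDTA, 2.5% glycerol; 37 °C, 30 min. Stopped with SDS, then proteinase K and phenol/chloroform extraction. Samples run on 1% agarose with and without 0.5 μg/mL ethidium bromide to resolve nicked, supercoiled and relaxed forms; UV visualization.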

[20] = tested on: Calf thymus DNA; test: Binding affinity to calf thymus DNA assessed as decrease in DNA bands at 245 nm and 280 nm wavelength by CD spectroscopy; format: nucleic-acid assay; conditions: Bos taurus
[21] = species on record: Bos taurus; test: Inhibition of calf thymus topoisomerase 1-mediated DNA relaxation at 200 uM by gel electrophoresis; procedure, shortened: as §4
[22] = tested on: MIA PaCa-2; test: Induction of cell shape disruption in human MIAPaCa2 cells at 5 uM after 24 hrs by immunofluorescence spectroscopy; format: functional, cell-based
Procedure, shortened: (§5)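 MiaPaCa-2 cells (2 × 10^5) grown overnight on coverslips, then exposed to 5 μM compound for 24 h. Fixed in 4% formaldehyde, permeabilized with 0.1% Triton X-100, blocked with 4% FCS. Stained with mouse anti-α-tubulin (1/200, 2 h) and FITC anti-mouse secondary (1/500, 1 h). Nuclei stained with DAPI 100 ng/mL; fluorescence microscopy at 400×.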

[23] = tested on: MIA PaCa-2; test: Induction of tubulin network disruption in human MIAPaCa2 cells at 5 uM after 24 hrs by immunofluorescence spectroscopy; format: functional, cell-based; procedure, shortened: as §5
[24] = tested on: MIA PaCa-2; test: Induction of multinucleation in human MIAPaCa2 cells at 5 uM after 24 hrs by DAPI staining; format: functional, cell-based; procedure, shortened: as §5
[25] = tested on: MIA PaCa-2; test: Induction of nuclear fragmentation in human MIAPaCa2 cells at 5 uM after 24 hrs by DAPI staining; format: functional, cell-based; procedure, shortened: as §5
[26] = tested on: MIA PaCa-2; test: Induction of apoptosis in human MIAPaCa2 cells by flow cytometry; format: functional, cell-based; procedure, shortened: as §3
[27] = species on record: Bos taurus; test: Inhibition of calf thymus topoisomerase 1-mediated DNA relaxation assessed as induction of plasmid DNA nicking at 100 uM by gel electrophoresis
Procedure, shortened: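 Purified calf thymus topoisomerase I (6 U) was incubated with negatively supercoiled pCI plasmid (0.8 μg), with or without compound, in Tris-HCl relaxation buffer (pH 7.5, 175 mM KCl, 5 mM MgCl2) at 37 °C for 30 min. The reaction was stopped with SDS and proteinase K, then phenol-extracted. Samples were split onto 1% agarose gels with and without ethidium bromide to separate nicked, supercoiled and relaxed forms, and read under UV.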

| Compound | ΔTm [1] [°C] | ΔTm [4] [°C] | IC50 [6] [µM] | IC50 [7] [nM] | IC50 [8] [µM] | IC50 [9] [µM] | IC50 [10] [µM] | Activity [11] [%] | Activity [12] [%] | Activity [13] [%] | Activity [14] [%] | Activity [15] [%] | Activity [16] [%] | Activity [17] [%] | Activity [18] [%] | also measured |
| --- | --- | --- | --- | --- | --- | --- | --- | --- | --- | --- | --- | --- | --- | --- | --- | --- |
| Cl.O=C(Nc1ccc(C2=NCCN2)cn1)c1sc2ccccc2c1Cl | 1.3 | 2.1 | 1 | 1500 | 1 | 1 | 1.8 | 3.2 | 37.7 | 41.6 | 20.7 | 4.9 | 52.3 | 32.6 | 15.1 | log Ks [2]: 5.7; log Ks [3]: 5.6; Activity [5]: Active; Activity [19]: inactive |
| Cl.O=c1[nH]c2ncc(C3=NCCN3)cc2c2c1sc1ccccc12 | 6.6 | 8.7 | 1 | 1700 | 1 | 0.6 | 1.6 | 2 | 38.9 | 41.5 | 19.7 | 1.7 | 52.8 | 33.2 | 14.1 | log Ks [3]: 6.44; Activity [20]: Active; Activity [19]: inactive; Activity [21]: Active |
| N#Cc1cnc2[nH]c(=O)c3sc4ccccc4c3c2c1 | – | – | > 100 | 7000 | 12 | 22 | 45 | – | – | – | – | – | – | – | – | – |
| Cl.O=C(Nc1ccc(C2=NCCN2)nc1)c1sc2ccccc2c1Cl | 0 | 0.9 | 1.3 | 1000 | 1.6 | 1.3 | 4 | 18.5 | 17.5 | 16 | 66.5 | 36 | 23.14 | 26 | 50.9 | Activity [22]: Active; Activity [23]: Active; Activity [24]: Active; Activity [25]: Active; Activity [26]: Active |
| N=C(N)c1ccc(-c2cc3ccc(C(=N)N)cc3[nH]2)cc1 | – | – | – | – | – | – | – | – | – | – | – | – | – | – | – | Activity [27]: inactive |
| N#Cc1ccc(NC(=O)c2sc3ccccc3c2Cl)nc1 | – | – | 59 | 2000 | 8 | 20 | 20 | – | – | – | – | – | – | – | – | – |
| O=C(Nc1ccncc1)c1sc2ccccc2c1Cl | – | – | 68 | 2000 | 38 | 38 | 51 | – | – | – | – | – | – | – | – | – |
| CC[C@@]1(O)C(=O)OCc2c1cc1n(c2=O)Cc2cc3ccccc3nc2-1 | – | – | – | – | – | – | – | – | – | – | – | – | – | – | – | Activity [27]: Active |
| O=c1[nH]c2ccncc2c2c1sc1ccccc12 | – | – | > 100 | 14000 | 7 | 6 | > 100 | – | – | – | – | – | – | – | – | – |
